Data taken from publication PMC4492651 (Drug Design, Development and Therapy, 2015).
Read-outs that look alike come from different tables or passages of the source.

Legend:
[1] = system: carrageenan-induced thrombosis; test: Model of carrageenan-induced thrombosis; type: in vivo, KM mice; conditions: n=10; for Black tail length (cm) 24 hours / Black tail occurrence (%) 24 hours: 24 hours after carrageenan; for Black tail length (cm) 24 hours / Black tail length (cm) 48 hours: mean ± SD; for Black tail length (cm) 48 hours / Black tail occurrence (%) 48 hours: 48 hours after carrageenan
[2] = system: transient middle cerebral artery occlusion; parameters: species or system Sprague Dawley rats; conditions: rat, in vivo, ip
HT22 cells = test: H2O2-induced cytotoxicity in HT22 cells; type: cell-based, murine; conditions: Mus musculus, HT-22, read-out: H2O2-treated HT22 viability percentage
How it was run: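 Murine HT22 cells in DMEM with 10% newborn calf serum, 37°C, 5% CO2. Seeded at 20,000 cells/well and grown 24 h. Pretreated in quadruplicate with test compound (10–100 µM) for 2 h, exposed to 500 µM H2O2 for 1 h, then given fresh medium for 12 h. Viability by MTT. Four separate experiments, mean ± SD.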

[3] = system: GSH-Px, SOD, NO and MDA in brain tissue; test: Antioxidant stress activity in vivo after I/R; parameters: species or system Sprague Dawley rats; conditions: I/R rats; for content of SOD in comparison with the model group: 3d 10, 20 and 50 mg/kg, NBP 20 mg/kg, Eda 3.0 mg/kg
How it was run: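 Male Sprague Dawley rats underwent filament MCAO, 2 h occlusion then reperfusion. Test compound (10, 20, 50 mg/kg; model vehicle oil) given ip 15 min after MCAO onset. At 24 h reperfusion, under chloral hydrate, brains were rinsed in cold saline; ischemic core and penumbra were separated and stored at −70°C. After protein assay, T-SOD and GSH-Px activities, MDA and NO were measured by kits. n=10, mean ± SD, ANOVA/Newman–Keuls.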

[4] = 50 mg/kg by gavage daily for 2 days
[5] = 3 mg/kg by gavage daily for 2 days

| Structure (SMILES) | Black tail length (cm) 24 hours [1, 4] [cm] | Black tail occurrence (%) 24 hours [1, 4] [%] | Black tail length (cm) 48 hours [1, 4] [cm] | Black tail occurrence (%) 48 hours [1, 4] [%] | infarct size reduced by ([2]; 20 mg/kg) [%] | viability at 100 µM (HT22 cells) [%] | NO activity ([3]; 20 mg/kg, 24 hours postreperfusion, model 1.51) [U/mg] | content of SOD in comparison with the model group [3] | Black tail length (cm) 24 hours [1, 5] [cm] | Black tail occurrence (%) 24 hours [1, 5] [%] | Black tail length (cm) 48 hours [1, 5] [cm] | Black tail occurrence (%) 48 hours [1, 5] [%] | infarct size reduced by ([2]; 3 mg/kg) [%] | levels of GSH-Px activity vs model animals ([3]; ischemic core, 3d 50 mg/kg, Eda 3 mg/kg) |
| --- | --- | --- | --- | --- | --- | --- | --- | --- | --- | --- | --- | --- | --- | --- |
| CCCCC1OC(=O)c2ccccc21 (centres unmarked) [NBP, 3-n-butylphthalide] | 3.1±0.3 | 30 | 3.5±0.5 | 50 | 26.19 | 71.5 | 0.92 | increased | – | – | – | – | – | – |
| CC1=NN(c2ccccc2)C(=O)C1 [Eda, edaravone] | – | – | – | – | – | 69.9 | – | increased | 4.6±1.7 | 70 | 4.5±1.8 | 80 | 69.65 | significantly higher |
| CC(=O)Oc1ccccc1C(=O)O [ASP, aspirin] | 1.5±0.5 | 30 | 2.4±0.6 | 40 | – | – | – | – | – | – | – | – | – | – |
